The subject of experiment [1] is Acinetobacter baumannii. Nature of the experiment: Synergistic antibacterial activity against ADC deleted Acinetobacter baumannii assessed as meropenem MIC at 4 ug/ml by broth microdilution method. The format is functional. Conditions: dose 4 µg/ml. (In general: Broth dilution looks for growth in wells or tubes with falling amounts of substance.)
The subject of experiment [2] is Pseudomonas aeruginosa. In words: Synergistic antibacterial activity against Pseudomonas aeruginosa 795 assessed as cefepime MIC at 4 ug/ml by broth microdilution method. The format is functional. The conditions noted are these: dose 4 µg/ml.
Experiment [3] relates to Escherichia coli. Nature of the experiment: Synergistic antibacterial activity against Escherichia coli DH10B assessed as cefepime MIC at 4 ug/ml by broth microdilution method. The conditions noted are these: dose 4 µg/ml. The format is functional.
The test system of experiment [4] is Pseudomonas aeruginosa. Nature of the experiment: Synergistic antibacterial activity against Pseudomonas aeruginosa 776 assessed as meropenem MIC at 4 ug/ml by broth microdilution method. The class given is functional. The conditions noted are these: dose 4 µg/ml.
The subject of experiment [5] is Acinetobacter baumannii. Nature of the experiment: Synergistic antibacterial activity against ADC deleted Acinetobacter baumannii transfected with pWH1266 producing OXA-24/40 assessed as cefepime MIC at 4 ug/ml by broth microdilution method. The class given is functional. Conditions: dose 4 µg/ml.
Experiment [6] concerns Acinetobacter baumannii. Nature of the experiment: Synergistic antibacterial activity against Acinetobacter baumannii PR319 producing OXA-23/24/40 assessed as meropenem MIC at 4 ug/ml by broth microdilution method. The format is functional. Conditions: dose 4 µg/ml.
Experiment [7] has as its system Klebsiella pneumoniae. Nature of the experiment: Synergistic antibacterial activity against Klebsiella pneumoniae 1354/2241 producing KPC-3 assessed as cefepime MIC at 4 ug/ml by broth microdilution method. The format is functional. The conditions noted are these: dose 4 µg/ml. Summed up: (§1)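 Broth microdilution per CLSI guidelines, using custom frozen panels. […] Each partner drug was also tested alone. MICs were run in triplicate and the modal value is reported.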

Experiment [8] deals with Acinetobacter baumannii. In words: Synergistic antibacterial activity against Acinetobacter baumannii PR363 producing OXA-23 assessed as cefepime MIC at 4 ug/ml by broth microdilution method. The class given is functional. Conditions: dose 4 µg/ml.
The subject of experiment [9] is Escherichia coli. Nature of the experiment: Synergistic antibacterial activity against Escherichia coli DH10B transfected with pBC SK (-) KPC-3 assessed as cefepime MIC at 4 ug/ml by broth microdilution method. The class given is functional. The conditions noted are these: dose 4 µg/ml.
The test system of experiment [10] is Klebsiella pneumoniae. In words: Synergistic antibacterial activity against Klebsiella pneumoniae 972/1910 producing KPC-3 assessed as cefepime MIC at 4 ug/ml by broth microdilution method. The format is functional. Conditions: dose 4 µg/ml.
The test system of experiment [11] is Pseudomonas aeruginosa. In words: Synergistic antibacterial activity against Pseudomonas aeruginosa 715 assessed as meropenem MIC at 4 ug/ml by broth microdilution method. The format is functional. Conditions: dose 4 µg/ml.
Experiment [12] has as its system Klebsiella pneumoniae. In words: Synergistic antibacterial activity against Klebsiella pneumoniae 1084/1957 producing KPC-3 assessed as meropenem MIC at 4 ug/ml by broth microdilution method. The class given is functional. The conditions noted are these: dose 4 µg/ml. Summed up:
as §1

Experiment [13] concerns Klebsiella pneumoniae. In words: Synergistic antibacterial activity against Klebsiella pneumoniae 1315/2198 producing KPC-3 assessed as cefepime MIC at 4 ug/ml by broth microdilution method. The format is functional. Conditions: dose 4 µg/ml. In short, it runs like this: as §1
Experiment [14] concerns Bacteria. In words: Inhibition of bacteria PDC-3 assessed as half life using nitrocefin as substrate.
For experiment [15], the system named is Acinetobacter baumannii. Nature of the experiment: Synergistic antibacterial activity against Acinetobacter baumannii PR420 producing OXA-23/24/40 assessed as meropenem MIC at 4 ug/ml by broth microdilution method. The conditions noted are these: dose 4 µg/ml. The format is functional.
Experiment [16] relates to Acinetobacter baumannii. In words: Synergistic antibacterial activity against Acinetobacter baumannii PR440 producing OXA-23/24/40 assessed as meropenem MIC at 4 ug/ml by broth microdilution method. The format is functional. The conditions noted are these: dose 4 µg/ml.
Experiment [17] deals with Klebsiella pneumoniae. Nature of the experiment: Synergistic antibacterial activity against Klebsiella pneumoniae 1398/2291 producing KPC-3 assessed as cefepime MIC at 4 ug/ml by broth microdilution method. The format is functional. The conditions noted are these: dose 4 µg/ml. In short, it runs like this:
as §1

The test system of experiment [18] is Bacteria. Nature of the experiment: Inhibition of bacteria PDC-3 assessed as second order rate constant K2/K using nitrocefin as substrate.
Experiment [19] has as its system Klebsiella pneumoniae. In words: Synergistic antibacterial activity against Klebsiella pneumoniae NY BS producing OXA-232 assessed as cefepime MIC at 4 ug/ml by broth microdilution method. The format is functional. The conditions noted are these: dose 4 µg/ml.
Experiment [20] in a line: Inhibition of bacteria ADC-7 assessed as apparent inhibition constant using nitrocefin as substrate.

Data on 2 compounds can be found in ChEMBL document CHEMBL5247575 (J Med Chem, 2018).

In general, MIC refers to the least concentration at which growth counts as inhibited.

Take `O.O=C(NC1CCNCC1)[C@@H]1CC[C@@H]2CN1C(=O)N2OS(=O)(=O)O` [RELEBACTAM]: the MIC is at most 0.12 µg/mL in the experiment on Acinetobacter baumannii [1]; over 16 µg/mL with Pseudomonas aeruginosa [2]; at most 0.12 µg/mL in the experiment with Escherichia coli [3]; over 16 µg/mL in the experiment on Pseudomonas aeruginosa [4]; over 16 µg/mL in the experiment with Acinetobacter baumannii [5]; over 16 µg/mL in the experiment with Acinetobacter baumannii [6]. Also, the MIC with Klebsiella pneumoniae [7] is at most 0.12 µg/mL; in the experiment on Acinetobacter baumannii [8], 16 µg/mL; with Escherichia coli [9], at most 0.12 µg/mL; in the experiment on Klebsiella pneumoniae [10], 0.25 µg/mL; with Pseudomonas aeruginosa [11] it was 16 µg/mL; in the experiment with Klebsiella pneumoniae [12], at most 0.12 µg/mL. For the same compound, the minimum inhibitory concentration (MIC) in the experiment on Klebsiella pneumoniae [13] is 0.25 µg/mL; in the experiment on Acinetobacter baumannii [15], over 16 µg/mL; in the experiment with Acinetobacter baumannii [16], over 16 µg/mL; in the experiment with Klebsiella pneumoniae [17], at most 0.12 µg/mL; in the experiment on Klebsiella pneumoniae [19], 2 µg/mL. Further, in the experiment with Bacteria [14], the T1/2 was found to be 12.8 min. The K in the experiment with Bacteria [18] was 4.6 10^4/M/s.
Consider `NC(=O)[C@@H]1CC[C@@H]2CN1C(=O)N2OS(=O)(=O)[O-].[Na+]` [AVIBACTAM SODIUM], for which the MIC is at most 0.12 µg/mL in the experiment with Acinetobacter baumannii [1]; over 16 µg/mL in the experiment with Pseudomonas aeruginosa [2]; at most 0.12 µg/mL with Escherichia coli [3]; over 16 µg/mL in the experiment with Acinetobacter baumannii [5]; over 16 µg/mL in the experiment on Acinetobacter baumannii [6]; at most 0.12 µg/mL with Klebsiella pneumoniae [7]. The MIC is over 16 µg/mL in the experiment with Acinetobacter baumannii [8]; at most 0.12 µg/mL in the experiment on Escherichia coli [9]; at most 0.12 µg/mL in the experiment with Klebsiella pneumoniae [10]; 16 µg/mL in the experiment on Pseudomonas aeruginosa [11]; at most 0.12 µg/mL in the experiment on Klebsiella pneumoniae [12]; at most 0.12 µg/mL in the experiment on Klebsiella pneumoniae [13]. For the same compound, the MIC was over 16 µg/mL in the experiment on Acinetobacter baumannii [15], over 16 µg/mL in the experiment with Acinetobacter baumannii [16], at most 0.12 µg/mL with Klebsiella pneumoniae [17] and 0.5 µg/mL in the experiment with Klebsiella pneumoniae [19]. In [20], the Ki turned out to be 19 µM. Further, in the experiment with Bacteria [14], the T1/2 turned out to be 14.4 min. Further, the K in the experiment with Bacteria [18] was 2.9 10^4/M/s.
